# Data from ChEMBL document CHEMBL1128719, “The synthesis, structure-activity, and structure-side effect relationships of a series of 8-alkoxy- and 5-amino-8-alkoxyquinolone antibacterial agents” (J Med Chem, 1995).
# Columns and labels:
# Cutibacterium acnes = experiment: In vitro antibacterial activity was tested for Propion acnes PA5-1; assay type: functional
# How it was run: (§1)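 Microtitration (microdilution) MIC determination in μg/mL against a panel of Gram-positive, Gram-negative and anaerobic organisms. Values come from duplicate or triplicate experiments and are stated accurate to ±50%.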
# Staphylococcus aureus [1] = experiment: In vitro antibacterial activity was tested for Staphylococcus aureus H228; assay type: functional; how it was run: as §1
# V79 = experiment: Clonogenic cytotoxicity against Chinese hamster V-79 cells; assay type: functional, cell-based; conditions: Cricetulus griseus
# Streptococcus pneumoniae = experiment: In vitro antibacterial activity was tested for Streptococcus pneumoniae SV-1; assay type: functional; how it was run: as §1
# Enterobacter cloacae = experiment: In vitro antibacterial activity was tested for Enterobacter cloacae HA2646; assay type: functional
# Pseudomonas aeruginosa = experiment: In vitro antibacterial activity was tested for Pseudomonas aeruginosa UI-18; assay type: functional; how it was run: as §1
# [2] = test system: Peptoniphilus asaccharolyticus; experiment: In vitro antibacterial activity was tested for Pepto asac PA 3-1; assay type: functional; how it was run: as §1
# Enterococcus faecalis = experiment: In vitro antibacterial activity was tested for Streptococcus faecalis MGH-2; assay type: functional; how it was run: as §1
# Streptococcus pyogenes = experiment: In vitro antibacterial activity was tested for Streptococcus pyogenes C203; assay type: functional; how it was run: as §1
# Escherichia coli [3] = experiment: In vitro antibacterial activity was tested for Escherichia coli Vogel; assay type: functional; how it was run: as §1
# Staphylococcus aureus [4] = experiment: In vitro antibacterial activity was tested for Staphylococcus aureus UC-76; assay type: functional; how it was run: as §1
# Bacteroides fragilis = experiment: In vitro antibacterial activity against Bacteroides fragilis BFA; assay type: functional; how it was run: as §1
# Klebsiella pneumoniae = experiment: In vitro antibacterial activity was tested for Klebsiella pneumoniae MGH-2; assay type: functional; how it was run: as §1
# Providencia rettgeri = experiment: In vitro antibacterial activity was tested for Providencia rettgeri H1771; assay type: functional; how it was run: as §1
# Clostridium perfringens = experiment: In vitro antibacterial activity against Clostridium perfringens CP 3-1; assay type: functional
# Clostridioides difficile = experiment: In vitro antibacterial activity was tested for Clostridium diff CD1-1; assay type: functional
# Escherichia coli [5] = experiment: In vitro antibacterial activity was tested for Escherichia coli H560; assay type: functional; how it was run: as §1
# Mus musculus [6] = species on record: Mus musculus; experiment: Phototoxic skin reaction in depilated female CD-1 mice.; assay type: functional
# How it was run: (§2)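 Female CD-1 mice, depilated, given a single oral or subcutaneous dose. UVA (320–400 nm) exposure for 3 h, starting 1 h post-dose. Initial doses were 30, 100 and 300 mg/kg. PTD50 (dose giving phototoxic skin reaction in 50% of mice) derived by probit method. First day of positive reaction and no-effect dose taken from raw data.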
# Mus musculus [7] = species on record: Mus musculus; experiment: (§3) Phototoxic skin reaction in depilated female CD-1 mice; assay type: toxicity, organism-based; conditions: in vivo; how it was run: as §2
# Mus musculus [8] = species on record: Mus musculus; experiment: as §3; assay type: functional; how it was run: as §2
structure (smiles),measurement,setting,value
CCOc1c(N2CCC(N)C2)c(F)cc2c(=O)c(C(=O)O)cn(C3CC3)c12 (stereo unspecified),MIC,Cutibacterium acnes,3.1 µg/mL
same,MIC,Staphylococcus aureus [1],0.05 µg/mL
same,IC50,V79,210 µg/mL
same,MIC,Streptococcus pneumoniae,0.1 µg/mL
same,MIC,Enterobacter cloacae,0.1 µg/mL
same,MIC,Pseudomonas aeruginosa,3.1 µg/mL
same,MIC,[2],0.8 µg/mL
same,MIC,Enterococcus faecalis,0.1 µg/mL
same,MIC,Streptococcus pyogenes,0.2 µg/mL
same,MIC,Escherichia coli [3],0.05 µg/mL
same,MIC,Staphylococcus aureus [4],0.013 µg/mL
same,MIC,Bacteroides fragilis,1.6 µg/mL
same,MIC,Klebsiella pneumoniae,0.2 µg/mL
same,MIC,Providencia rettgeri,0.4 µg/mL
same,MIC,Clostridium perfringens,0.8 µg/mL
same,MIC,Clostridioides difficile,3.1 µg/mL
same,MIC,Escherichia coli [5],0.05 µg/mL
CC1(CN)CCN(c2c(F)cc3c(=O)c(C(=O)O)cn(C4CC4)c3c2F)C1 (stereo unspecified),MIC,Cutibacterium acnes,0.4 µg/mL
same,No effect dose,Mus musculus [6],<30 mg
same,IC50,V79,7.7 µg/mL
same,PTD50,Mus musculus [7],< 30 mg
same,MIC,[2],0.4 µg/mL
same,MIC,Bacteroides fragilis,0.4 µg/mL
same,MIC,Clostridium perfringens,0.1 µg/mL
same,MIC,Clostridioides difficile,1.6 µg/mL
COc1c(N2CCC(C)(CN)C2)c(F)cc2c(=O)c(C(=O)O)cn(C3CC3)c12 (stereo unspecified),MIC,Cutibacterium acnes,0.4 µg/mL
same,No effect dose,Mus musculus [6],100 mg
same,MIC,Staphylococcus aureus [1],0.025 µg/mL
same,MIC,Streptococcus pneumoniae,0.013 µg/mL
same,MIC,Enterobacter cloacae,0.1 µg/mL
same,MIC,Pseudomonas aeruginosa,1.6 µg/mL
same,PTD50,Mus musculus [7],> 100 mg
same,MIC,[2],0.8 µg/mL
same,MIC,Enterococcus faecalis,0.025 µg/mL
same,MIC,Streptococcus pyogenes,0.013 µg/mL
same,MIC,Escherichia coli [3],0.1 µg/mL
same,MIC,Staphylococcus aureus [4],0.006 µg/mL
same,MIC,Bacteroides fragilis,0.4 µg/mL
same,MIC,Klebsiella pneumoniae,0.2 µg/mL
same,MIC,Providencia rettgeri,0.4 µg/mL
same,MIC,Clostridium perfringens,0.2 µg/mL
same,MIC,Clostridioides difficile,0.8 µg/mL
same,MIC,Escherichia coli [5],0.05 µg/mL
NC1CCCN(c2c(F)cc3c(=O)c(C(=O)O)cn(C4CC4)c3c2F)C1 (stereo unspecified),MIC,Cutibacterium acnes,0.4 µg/mL
same,No effect dose,Mus musculus [6],30 mg
same,PTD50,Mus musculus [7],55 mg
same,MIC,[2],1.6 µg/mL
same,MIC,Bacteroides fragilis,1.6 µg/mL
same,MIC,Clostridium perfringens,0.2 µg/mL
same,MIC,Clostridioides difficile,1.6 µg/mL
CC1(CN)CCN(c2c(F)c(N)c3c(=O)c(C(=O)O)cn(C4CC4)c3c2F)C1 (stereo unspecified),MIC,Cutibacterium acnes,0.4 µg/mL
same,No effect dose,Mus musculus [6],30 mg
same,PTD50,Mus musculus [7],> 30 mg
same,MIC,[2],0.2 µg/mL
same,MIC,Bacteroides fragilis,0.8 µg/mL
same,MIC,Clostridium perfringens,0.025 µg/mL
same,MIC,Clostridioides difficile,1.6 µg/mL
COc1c(N2CC[C@H](N)C2)c(F)cc2c(=O)c(C(=O)O)cn(C3CC3)c12,MIC,Cutibacterium acnes,0.4 µg/mL
same,MIC,Staphylococcus aureus [1],0.05 µg/mL
same,IC50,V79,32 µg/mL
same,MIC,Streptococcus pneumoniae,0.025 µg/mL
same,MIC,Enterobacter cloacae,0.025 µg/mL
same,MIC,Pseudomonas aeruginosa,0.4 µg/mL
same,MIC,[2],0.8 µg/mL
same,MIC,Enterococcus faecalis,0.05 µg/mL
same,MIC,Streptococcus pyogenes,0.025 µg/mL
same,MIC,Escherichia coli [3],0.025 µg/mL
same,MIC,Staphylococcus aureus [4],0.013 µg/mL
same,MIC,Bacteroides fragilis,0.2 µg/mL
same,MIC,Klebsiella pneumoniae,0.05 µg/mL
same,MIC,Providencia rettgeri,0.1 µg/mL
same,MIC,Clostridium perfringens,0.2 µg/mL
same,MIC,Clostridioides difficile,0.2 µg/mL
same,MIC,Escherichia coli [5],0.025 µg/mL
Nc1c(F)c(N2CCC(N)C2)c(F)c2c1c(=O)c(C(=O)O)cn2C1CC1 (stereo unspecified),No effect dose,Mus musculus [8],30 mg
same,MIC,Staphylococcus aureus [1],0.013 µg/mL
same,MIC,Streptococcus pneumoniae,0.006 µg/mL
same,MIC,Enterobacter cloacae,0.006 µg/mL
same,MIC,Pseudomonas aeruginosa,0.05 µg/mL
same,PTD50,Mus musculus [7],52 mg
same,MIC,Enterococcus faecalis,0.025 µg/mL
same,MIC,Streptococcus pyogenes,0.025 µg/mL
same,MIC,Escherichia coli [3],0.006 µg/mL
same,MIC,Staphylococcus aureus [4],0.006 µg/mL
same,MIC,Klebsiella pneumoniae,0.006 µg/mL
same,MIC,Providencia rettgeri,0.025 µg/mL
same,MIC,Escherichia coli [5],0.003 µg/mL
CCOc1c(N2CCCC(CN)C2)c(F)cc2c(=O)c(C(=O)O)cn(C3CC3)c12 (stereo unspecified),MIC,Cutibacterium acnes,3.1 µg/mL
same,MIC,Staphylococcus aureus [1],0.05 µg/mL
same,IC50,V79,63 µg/mL
same,MIC,Streptococcus pneumoniae,0.025 µg/mL
same,MIC,Enterobacter cloacae,0.4 µg/mL
same,MIC,Pseudomonas aeruginosa,> 3.1 µg/mL
same,MIC,[2],0.4 µg/mL
same,MIC,Enterococcus faecalis,0.05 µg/mL
same,MIC,Streptococcus pyogenes,0.025 µg/mL
same,MIC,Escherichia coli [3],0.2 µg/mL
same,MIC,Staphylococcus aureus [4],0.013 µg/mL
same,MIC,Bacteroides fragilis,3.1 µg/mL
same,MIC,Klebsiella pneumoniae,0.8 µg/mL
same,MIC,Providencia rettgeri,> 3.1 µg/mL
same,MIC,Clostridium perfringens,0.4 µg/mL
same,MIC,Clostridioides difficile,3.1 µg/mL
same,MIC,Escherichia coli [5],0.1 µg/mL
CC1(CN)CCN(c2c(F)cc3c(=O)c(C(=O)O)cn(C4CC4)c3c2Cl)C1 (stereo unspecified),MIC,Cutibacterium acnes,0.2 µg/mL
same,No effect dose,Mus musculus [6],<30 mg
same,IC50,V79,8.6 µg/mL
same,PTD50,Mus musculus [7],< 30 mg
same,MIC,[2],0.2 µg/mL
same,MIC,Bacteroides fragilis,0.05 µg/mL
same,MIC,Clostridium perfringens,0.05 µg/mL
same,MIC,Clostridioides difficile,0.2 µg/mL
CC1(CN)CCN(c2cc3c(cc2F)c(=O)c(C(=O)O)cn3C2CC2)C1 (stereo unspecified),MIC,Cutibacterium acnes,1.6 µg/mL
same,No effect dose,Mus musculus [6],100 mg
same,PTD50,Mus musculus [7],> 100 mg
same,MIC,[2],1.6 µg/mL
same,MIC,Bacteroides fragilis,6.3 µg/mL
same,MIC,Clostridium perfringens,0.2 µg/mL
same,MIC,Clostridioides difficile,6.3 µg/mL
CCNCC1CCCN(c2c(F)cc3c(=O)c(C(=O)O)cn(C4CC4)c3c2OCC)C1 (stereo unspecified),MIC,Cutibacterium acnes,3.1 µg/mL
same,MIC,Staphylococcus aureus [1],0.2 µg/mL
same,IC50,V79,460 µg/mL
same,MIC,Streptococcus pneumoniae,0.1 µg/mL
same,MIC,Enterobacter cloacae,1.6 µg/mL
same,MIC,Pseudomonas aeruginosa,> 3.1 µg/mL
same,MIC,[2],0.4 µg/mL
same,MIC,Enterococcus faecalis,0.2 µg/mL
same,MIC,Streptococcus pyogenes,0.1 µg/mL
same,MIC,Escherichia coli [3],0.8 µg/mL
same,MIC,Staphylococcus aureus [4],0.05 µg/mL
same,MIC,Bacteroides fragilis,3.1 µg/mL
same,MIC,Klebsiella pneumoniae,3.1 µg/mL
same,MIC,Providencia rettgeri,> 3.1 µg/mL
same,MIC,Clostridium perfringens,0.4 µg/mL
same,MIC,Clostridioides difficile,3.1 µg/mL
same,MIC,Escherichia coli [5],0.8 µg/mL
